These results are taken from publication PMC10842602 (Bioorganic & medicinal chemistry, 2023).

Some results are limits rather than exact numbers.

This assay addresses T1, WT human SLACK (Homo sapiens, UniProt Q5JUK3).
T1 sequence (Q5JUK3 1-1235 isoform Q5JUK3-3): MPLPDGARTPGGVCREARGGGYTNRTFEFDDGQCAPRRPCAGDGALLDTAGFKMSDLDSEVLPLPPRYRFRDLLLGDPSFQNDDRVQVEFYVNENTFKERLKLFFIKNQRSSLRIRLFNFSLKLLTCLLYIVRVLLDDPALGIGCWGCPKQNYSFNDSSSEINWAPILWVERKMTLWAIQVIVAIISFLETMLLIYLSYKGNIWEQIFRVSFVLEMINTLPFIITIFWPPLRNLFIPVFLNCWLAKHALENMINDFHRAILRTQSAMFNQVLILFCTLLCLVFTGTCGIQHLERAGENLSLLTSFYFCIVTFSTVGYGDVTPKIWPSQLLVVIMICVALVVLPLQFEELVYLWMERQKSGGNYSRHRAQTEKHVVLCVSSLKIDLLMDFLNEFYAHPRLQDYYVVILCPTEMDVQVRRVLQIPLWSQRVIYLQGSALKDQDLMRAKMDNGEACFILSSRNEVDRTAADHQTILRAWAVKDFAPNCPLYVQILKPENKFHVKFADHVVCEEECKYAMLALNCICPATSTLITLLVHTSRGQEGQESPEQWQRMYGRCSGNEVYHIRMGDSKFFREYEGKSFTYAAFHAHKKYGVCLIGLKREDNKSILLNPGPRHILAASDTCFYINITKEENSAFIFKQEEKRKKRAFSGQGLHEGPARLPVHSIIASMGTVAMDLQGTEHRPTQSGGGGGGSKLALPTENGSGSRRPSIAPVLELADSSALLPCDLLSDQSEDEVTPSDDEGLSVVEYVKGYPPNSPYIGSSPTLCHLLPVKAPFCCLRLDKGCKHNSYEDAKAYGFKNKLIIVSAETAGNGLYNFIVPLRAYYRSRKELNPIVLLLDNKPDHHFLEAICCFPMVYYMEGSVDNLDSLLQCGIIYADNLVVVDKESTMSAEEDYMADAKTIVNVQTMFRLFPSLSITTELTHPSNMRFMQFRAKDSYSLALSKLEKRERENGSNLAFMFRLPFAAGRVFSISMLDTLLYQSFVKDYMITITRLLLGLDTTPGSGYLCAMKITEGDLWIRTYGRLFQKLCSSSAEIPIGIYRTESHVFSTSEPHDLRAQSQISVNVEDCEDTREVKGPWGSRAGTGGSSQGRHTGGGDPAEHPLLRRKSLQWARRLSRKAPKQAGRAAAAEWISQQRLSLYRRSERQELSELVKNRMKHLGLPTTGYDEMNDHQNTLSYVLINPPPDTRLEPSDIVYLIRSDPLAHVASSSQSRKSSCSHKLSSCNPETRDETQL
The experiment in a line: Tl+ flux assay in HEK-293 cells stably expressing WT human SLACK. In kind it is cell-based. To be noted: for IC50 / EC50: CRC; for Mode: Tl+ flux, HEK-293 cells expressing WT SLACK. In a few lines: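 Stably transfected HEK-293 cells expressing wild-type human SLACK; thallium flux read-out. IC50 or EC50 taken from concentration-response curves, and each compound classed as inhibitor, activator or not active. Efficacy is the response amplitude at 30 μM test compound, as a percentage of the maximum response to a reference SLACK inhibitor (for inhibitors) or loxapine (for activators).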

The mark [1] stands for this setting: IC50 for compounds of mode Inh (also cells printed Inactive).

Turning to `CCOc1ccccc1S(=O)(=O)N1CC(c2nc(-c3cccc(C)c3)no2)C1` [Compound 51, 5-(1-((2-Ethoxyphenyl)sulfonyl)azetidin-3-yl)-3-(m-tolyl)-1,2,4-oxadiazole], under setting [1], the “IC50 / EC50” value was over 10 µM.
On to `CCOc1ccccc1S(=O)(=O)N1CC(c2nc(-c3ccc(C)cc3)no2)C1` [Compound 52, 5-(1-((2-Ethoxyphenyl)sulfonyl)azetidin-3-yl)-3-(p-tolyl)-1,2,4-oxadiazole], for which the Mode result is given as “Inactive”. Under setting [1], the “IC50 / EC50” value is “Inactive”.
Take `CCOc1ccccc1S(=O)(=O)N1CC(c2nc(-c3ccccc3OC)no2)C1` [Compound 53, 5-(1-((2-Ethoxyphenyl)sulfonyl)azetidin-3-yl)-3-(2-methoxyphenyl)-1,2,4-oxadiazole]: the “IC50 / EC50” value (EC50 for compounds of mode Act) is over 10 µM.
Take `CCOc1ccccc1S(=O)(=O)N1CC(c2nc(-c3cccc(OC)c3)no2)C1` [Compound 54, 5-(1-((2-Ethoxyphenyl)sulfonyl)azetidin-3-yl)-3-(3-methoxyphenyl)-1,2,4-oxadiazole]: the “IC50 / EC50” value (EC50 for compounds of mode Act) was over 10 µM.
For the molecule `CCOc1ccccc1S(=O)(=O)N1CC(c2nc(-c3nccs3)no2)C1` [Compound 61, 5-(1-((2-Ethoxyphenyl)sulfonyl)azetidin-3-yl)-3-(thiazol-2-yl)-1,2,4-oxadiazole], the Mode entry is “Inactive”. In addition, the “IC50 / EC50” value under setting [1] is reported as “Inactive”.
`CCOc1ccccc1S(=O)(=O)N1CC(c2nc(-c3ccco3)no2)C1` [Compound 63, 5-(1-((2-Ethoxyphenyl)sulfonyl)azetidin-3-yl)-3-(furan-2-yl)-1,2,4-oxadiazole]: the “IC50 / EC50” value under setting [1] was over 10 µM.
Turning to `CCOc1ccccc1S(=O)(=O)N1CC(c2nc(-c3ccccn3)no2)C1` [Compound 64, 5-(1-((2-Ethoxyphenyl)sulfonyl)azetidin-3-yl)-3-(pyridin-2-yl)-1,2,4-oxadiazole], the Mode entry is “Inactive”. Besides, under setting [1], the “IC50 / EC50” value was “Inactive”.
Take `CCOc1ccccc1S(=O)(=O)N1CC(c2nc(-c3cccnc3)no2)C1` [Compound 65, 5-(1-((2-Ethoxyphenyl)sulfonyl)azetidin-3-yl)-3-(pyridin-3-yl)-1,2,4-oxadiazole]: the Mode result is given as “Inactive”. Besides, the “IC50 / EC50” value under setting [1] was “Inactive”.
`CCOc1ccccc1S(=O)(=O)N1CC(c2nc(-c3ccncc3)no2)C1` [Compound 66, 5-(1-((2-Ethoxyphenyl)sulfonyl)azetidin-3-yl)-3-(pyridin-4-yl)-1,2,4-oxadiazole]: the Mode result is “Inactive”. In addition, the “IC50 / EC50” value under setting [1] is recorded as “Inactive”.
For the molecule `CCOc1ccccc1S(=O)(=O)N1CC(c2nc(-c3ccc(F)cn3)no2)C1` [Compound 67, 5-(1-((2-Ethoxyphenyl)sulfonyl)azetidin-3-yl)-3-(5-fluoropyridin-2-yl)-1,2,4-oxadiazole], the Mode entry is “Inactive”. Also, the “IC50 / EC50” value under setting [1] is recorded as “Inactive”.
Take `CCOc1ccccc1S(=O)(=O)N1CC(c2nc(-c3ncccn3)no2)C1` [Compound 68, 5-(1-((2-Ethoxyphenyl)sulfonyl)azetidin-3-yl)-3-(pyrimidin-2-yl)-1,2,4-oxadiazole]: the Mode entry is on record as “Inactive”. The “IC50 / EC50” value under setting [1] is reported as “Inactive”.
For the molecule `CCOc1ccccc1S(=O)(=O)N1CC(C)(c2nc(-c3ccc(F)cc3)no2)C1` [Compound 69], under “EC50 for compounds of mode Act”, the “IC50 / EC50” value was determined as 4.0 µM.
Turning to `CCOc1ccccc1S(=O)(=O)N1CC(F)(c2nc(-c3ccc(F)cc3)no2)C1` [Compound 70], the “IC50 / EC50” value under setting [1] was 9.2 µM.
In the case of `CCOc1ccccc1S(=O)(=O)C1CN(c2nc(-c3ccc(F)cc3)no2)C1` [Compound 71], under setting [1], the “IC50 / EC50” value was over 10 µM.
For the molecule `CCOc1ccccc1S(=O)(=O)[C@H]1C[C@@H](c2nc(-c3ccc(F)cc3)no2)C1` [Compound 73a], the Mode entry is on record as “Inactive”. Under setting [1], the “IC50 / EC50” value was “Inactive”.
For the molecule `CCOc1ccccc1S(=O)(=O)[C@H]1C[C@H](c2nc(-c3ccc(F)cc3)no2)C1` [Compound 73b], the “IC50 / EC50” value under setting [1] is over 10 µM.
On the same count and under the same terms, as for `CCOc1ccccc1S(=O)(=O)N1CC[C@@H](c2nc(-c3ccc(F)cc3)no2)C1` [Compound 74], the figure is over 10 µM.
Still for that read-out and setting: for `CCOc1ccccc1S(=O)(=O)N1CC[C@H](c2nc(-c3ccc(F)cc3)no2)C1` [Compound 75] the value was over 10 µM.
As for `CCOc1ccccc1S(=O)(=O)c1ccc(-c2nc(-c3ccc(F)cc3)no2)cc1` [Compound 77], the Mode result is “Inactive”. Further, the “IC50 / EC50” value under setting [1] was “Inactive”.
Consider `CCOc1ccccc1S(=O)(=O)N1CC(c2nnc(-c3ccc(F)cc3)o2)C1` [Compound 81], for which the “IC50 / EC50” value (EC50 for compounds of mode Act) was over 10 µM.
On the same count and under the same terms, for `CCOc1ccccc1S(=O)(=O)N1CC(c2nnc(-c3ccc(F)cc3)[nH]2)C1` [Compound 86] the value was over 10 µM.
Consider `CCOc1ccccc1S(=O)(=O)N1CC(c2cc(-c3ccc(F)cc3)no2)C1` [Compound 92], for which the Mode entry was “Inactive”. Besides, under setting [1], the “IC50 / EC50” value was “Inactive”.
Take `CCOc1ccccc1S(=O)(=O)N1CC(c2cn(-c3ccc(F)cc3)nn2)C1` [Compound 95]: the “IC50 / EC50” value (EC50 for compounds of mode Act) was over 10 µM.
On the same count and under the same terms, for `CCOc1ccccc1S(=O)(=O)N1CC(c2ncc(-c3ccc(F)cc3)o2)C1` [Compound 97] the value was 10 µM.
On the same count and under the same terms, as for `CCOc1ccccc1S(=O)(=O)N1CC(c2nc(-c3ccc(F)cc3)c[nH]2)C1` [Compound 99], the figure is 4.1 µM.
As to `CCOc1ccccc1S(=O)(=O)N1CC(c2nc(-c3ccc(F)cc3)cn2C)C1` [Compound 100], the “IC50 / EC50” value under setting [1] was over 10 µM.
Turning to `CCOc1ccccc1S(=O)(=O)N1CC(c2noc(-c3ccc(F)cc3)n2)C1` [Compound 101], the “IC50 / EC50” value under setting [1] was over 10 µM.
Take `CCOc1ccccc1S(=O)(=O)N1CC(c2cc(-c3ccc(F)cc3)on2)C1` [Compound 102]: the Mode entry was “Inactive”. In addition, the “IC50 / EC50” value under setting [1] was “Inactive”.
As for `CCOc1ccccc1S(=O)(=O)N1CC(c2cc(-c3ccc(F)cc3)n[nH]2)C1` [Compound 103], the “IC50 / EC50” value (EC50 for compounds of mode Act) was over 10 µM.
For `O=S(=O)(c1ccccc1OCC1CCC1)N1CC(c2nc(-c3ccc(F)cc3)no2)C1` [Compound 110, 5-(1-((2-(Cyclobutylmethoxy)phenyl)sulfonyl)azetidin-3-yl)-3-(4-fluorophenyl)-1,2,4-oxadiazole], the “IC50 / EC50” value under setting [1] came to 9.3 µM.
As for `CCOc1ncccc1S(=O)(=O)N1CC(c2nc(-c3ccc(F)cc3)no2)C1` [Compound 111], under setting [1], the “IC50 / EC50” value is over 10 µM.
Take `O=S(=O)(c1ccccc1OCC1CC1)N1CC(c2nc(-c3ccc(F)cc3)no2)C1` [Compound 114, 5-(1-((2-(Cyclopropylmethoxy)phenyl)sulfonyl)azetidin-3-yl)-3-(4-fluorophenyl)-1,2,4-oxadiazole]: the “IC50 / EC50” value under setting [1] is 6.0 µM.
For the molecule `O=S(=O)(c1ccccc1OC1COC1)N1CC(c2nc(-c3ccc(F)cc3)no2)C1` [Compound 115, 3-(4-Fluorophenyl)-5-(1-((2-(oxetan-3-yloxy)phenyl)sulfonyl)azetidin-3-yl)-1,2,4-oxadiazole], the “IC50 / EC50” value (EC50 for compounds of mode Act) amounted to 2.5 µM.
As for `O=S(=O)(c1ccccc1OC1CCCC1)N1CC(c2nc(-c3ccc(F)cc3)no2)C1` [Compound 116, 5-(1-((2-(cyclopentyloxy)phenyl)sulfonyl)azetidin-3-yl)-3-(4-fluorophenyl)-1,2,4-oxadiazole], the “IC50 / EC50” value under setting [1] worked out at 5.8 µM.
In the case of `O=S(=O)(c1ccccc1N1CCCC1)N1CC(c2nc(-c3ccc(F)cc3)no2)C1` [Compound 117, 3-(4-Fluorophenyl)-5-(1-((2-(pyrrolidin-1-yl)phenyl)sulfonyl)azetidin-3-yl)-1,2,4-oxadiazole], the “IC50 / EC50” value under setting [1] was found to be 8.9 µM.
Regarding `O=S(=O)(c1ccccc1N1CCCCC1)N1CC(c2nc(-c3ccc(F)cc3)no2)C1` [Compound 118, 3-(4-Fluorophenyl)-5-(1-((2-(piperidin-1-yl)phenyl)sulfonyl)azetidin-3-yl)-1,2,4-oxadiazole], under setting [1], the “IC50 / EC50” value is over 10 µM.
